Source: ChEMBL document CHEMBL1921709, “Synthesis and activity of new macrolones: conjugates between 6(7)-(2'-aminoethyl)-amino-1-cyclopropyl-3-carboxylic acid (2'-hydroxyethyl) amides and 4″-propenoyl-azithromycin” (2011)
Values after ≈ are worked out from the molar mass of the structure shown.

How the values were obtained:
Format in all cases: functional
Haemophilus influenzae = assay: Antibacterial activity against Haemophilus influenzae ATCC 49247 by broth microdilution method
Procedure, shortened: (§1)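 Broth microdilution following CLSI guidelines, using two-fold serial dilutions of compound. Bacteria were first grown on appropriate agar plates. Read-out is growth inhibition, reported as MIC.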

Staphylococcus aureus [1] = assay: Antibacterial activity against efflux-mediated macrolide-resistant Staphylococcus aureus PK1 by broth microdilution method
Procedure, shortened: (§2)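 Standard CLSI broth microdilution MIC test with automated double dilutions of compound. Bacteria were pre-grown on appropriate agar plates.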

Streptococcus pyogenes [2] = assay: Antibacterial activity against efflux-mediated macrolide-resistant Streptococcus pyogenes Finland 2 by broth microdilution method
Procedure, shortened: (§3)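 CLSI broth microdilution MIC with automated double dilutions of compound. The medium was supplemented with 5% horse serum in place of lysed blood. Bacteria were pre-grown on appropriate agar plates.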

Streptococcus pyogenes [3] = assay: Antibacterial activity against inducible macrolide-lincosamide-streptogramin B resistant Streptococcus pyogenes Finland 11 by broth microdilution method; procedure, shortened: as §3
Streptococcus pyogenes [4] = assay: Antibacterial activity against erythromycin-sensitive Streptococcus pyogenes 3565 by broth microdilution method
Procedure, shortened: (§4)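 Broth microdilution following CLSI guidelines, except that 5% horse serum replaced lysed blood in the Streptococcus medium. Two-fold serial dilutions of compound were used. Bacteria were first grown on appropriate agar plates. Read-out is growth inhibition, reported as MIC.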

Staphylococcus aureus [5] = assay: Antibacterial activity against constitutive macrolide, lincosamide, streptogramin-resistant Staphylococcus aureus PK2 by broth microdilution method; procedure, shortened: as §2
Staphylococcus aureus [6] = assay: Antibacterial activity against erythromycin-sensitive Staphylococcus aureus ATCC 13709 by broth microdilution method; procedure, shortened: as §1
Streptococcus pneumoniae [7] = assay: Antibacterial activity against inducible macrolide-resistant, constitutive lincosamide and streptogramin-resistant Streptococcus pneumoniae 134 GR M by broth microdilution method; procedure, shortened: as §3
Streptococcus pneumoniae [8] = assay: Antibacterial activity against efflux-mediated macrolide-resistant Streptococcus pneumoniae Ci137 by broth microdilution method; procedure, shortened: as §3
Staphylococcus aureus [9] = assay: Antibacterial activity against inducible macrolide, lincosamide and streptogramin B-resistant Staphylococcus aureus 90256/97 by broth microdilution method; procedure, shortened: as §2
Streptococcus pneumoniae [10] = assay: Antibacterial activity against erythromycin-sensitive Streptococcus pneumoniae SP 030 by broth microdilution method; procedure, shortened: as §4
Streptococcus pneumoniae [11] = assay: Antibacterial activity against constitutive macrolide, lincosamide, streptogramin-resistant Streptococcus pneumoniae 58 spain by broth microdilution method; procedure, shortened: as §3
Streptococcus pyogenes [12] = assay: Antibacterial activity against constitutive macrolide, lincosamide, streptogramin-resistant Streptococcus pyogenes 166 GR-Micro by broth microdilution method; procedure, shortened: as §3
Moraxella catarrhalis = assay: Antibacterial activity against Moraxella catarrhalis ATCC 23246 by broth microdilution method; procedure, shortened: as §1

| SMILES | MIC (Haemophilus influenzae) [µg/mL] | MIC (Staphylococcus aureus [1]) [µg/mL] | MIC (Streptococcus pyogenes [2]) [µg/mL] | MIC (Streptococcus pyogenes [3]) [µg/mL] | MIC (Streptococcus pyogenes [4]) [µg/mL] | MIC (Staphylococcus aureus [5]) [µg/mL] | MIC (Staphylococcus aureus [6]) [µg/mL] | MIC (Streptococcus pneumoniae [7]) [µg/mL] | MIC (Streptococcus pneumoniae [8]) [µg/mL] | MIC (Staphylococcus aureus [9]) [µg/mL] | MIC (Streptococcus pneumoniae [10]) [µg/mL] | MIC (Streptococcus pneumoniae [11]) [µg/mL] | MIC (Streptococcus pyogenes [12]) [µg/mL] | MIC (Moraxella catarrhalis) [µg/mL] |
| --- | --- | --- | --- | --- | --- | --- | --- | --- | --- | --- | --- | --- | --- | --- |
| CC[C@H]1OC(=O)[C@H](C)[C@@H](O[C@H]2C[C@@](C)(OC)[C@@H](OC(=O)CCN(C)CCNc3cc4c(cc3F)c(=O)c(C(=O)NCCO)cn4C3CC3)[C@H](C)O2)[C@H](C)[C@@H](O[C@@H]2O[C@H](C)C[C@H](N(C)C)[C@H]2O)[C@](C)(O)C[C@@H](C)CN(C)[C@H](C)[C@@H](O)[C@]1(C)O | 16 (≈ 13.7 µM) | > 64 | 16 (≈ 13.7 µM) | 16 (≈ 13.7 µM) | 0.5 (≈ 0.429 µM) | > 64 | 16 (≈ 13.7 µM) | 16 (≈ 13.7 µM) | 2 (≈ 1.72 µM) | > 64 | ≤ 0.125 | > 64 | > 64 | 8 (≈ 6.86 µM) |
| COC(=O)c1cn(C2CC2)c2cc(Cl)c(NCCNC(=O)OC(C)(C)C)cc2c1=O | > 64 | > 64 | > 64 | > 64 | > 64 | > 64 | > 64 | > 64 | > 64 | > 64 | > 64 | > 64 | > 64 | > 64 |
| COC(=O)c1cn(C2CC2)c2cc(NCCNC(=O)OC(C)(C)C)c(F)cc2c1=O | > 64 | > 64 | > 64 | > 64 | > 64 | > 64 | > 64 | > 64 | > 64 | > 64 | > 64 | > 64 | > 64 | 8 (≈ 19.1 µM) |
| CC(C)(C)OC(=O)NCCNc1cc2c(=O)c(C(=O)NCCO)cn(C3CC3)c2cc1Cl | > 64 | > 64 | > 64 | > 64 | 64 (≈ 138 µM) | > 64 | > 64 | > 64 | > 64 | > 64 | 16 (≈ 34.4 µM) | > 64 | > 64 | 32 (≈ 68.8 µM) |
| CC(C)(C)OC(=O)NCCNc1cc2c(cc1F)c(=O)c(C(=O)NCCO)cn2C1CC1 | > 64 | > 64 | > 64 | > 64 | 16 (≈ 35.7 µM) | > 64 | 64 (≈ 143 µM) | > 64 | > 64 | > 64 | 16 (≈ 35.7 µM) | > 64 | > 64 | 16 (≈ 35.7 µM) |
| NCCNc1cc2c(=O)c(C(=O)NCCO)cn(C3CC3)c2cc1Cl | > 64 | > 64 | > 64 | > 64 | > 64 | > 64 | > 64 | > 64 | > 64 | > 64 | 64 (≈ 175 µM) | > 64 | > 64 | 64 (≈ 175 µM) |
| NCCNc1cc2c(cc1F)c(=O)c(C(=O)NCCO)cn2C1CC1 | > 64 | > 64 | > 64 | > 64 | > 64 | > 64 | > 64 | > 64 | > 64 | > 64 | > 64 | > 64 | > 64 | > 64 |
| CC[C@H]1OC(=O)[C@H](C)[C@@H](O[C@H]2C[C@@](C)(OC)[C@@H](OC(=O)CCNCCNc3cc4c(=O)c(C(=O)NCCO)cn(C5CC5)c4cc3Cl)[C@H](C)O2)[C@H](C)[C@@H](O[C@@H]2O[C@H](C)C[C@H](N(C)C)[C@H]2O)[C@](C)(O)C[C@@H](C)CN(C)[C@H](C)[C@@H](O)[C@]1(C)O | 4 (≈ 3.43 µM) | > 64 | 4 (≈ 3.43 µM) | 1 (≈ 0.856 µM) | ≤ 0.125 | > 64 | 4 (≈ 3.43 µM) | 32 (≈ 27.4 µM) | 2 (≈ 1.71 µM) | > 64 | ≤ 0.125 | 16 (≈ 13.7 µM) | 32 (≈ 27.4 µM) | 0.5 (≈ 0.428 µM) |
| CC[C@H]1OC(=O)[C@H](C)[C@@H](O[C@H]2C[C@@](C)(OC)[C@@H](OC(=O)CCNCCNc3cc4c(cc3F)c(=O)c(C(=O)NCCO)cn4C3CC3)[C@H](C)O2)[C@H](C)[C@@H](O[C@@H]2O[C@H](C)C[C@H](N(C)C)[C@H]2O)[C@](C)(O)C[C@@H](C)CN(C)[C@H](C)[C@@H](O)[C@]1(C)O | 4 (≈ 3.47 µM) | > 64 | 16 (≈ 13.9 µM) | 4 (≈ 3.47 µM) | ≤ 0.125 | > 64 | 4 (≈ 3.47 µM) | 64 (≈ 55.6 µM) | 4 (≈ 3.47 µM) | > 64 | ≤ 0.125 | 32 (≈ 27.8 µM) | > 64 | 0.5 (≈ 0.434 µM) |
| CC[C@H]1OC(=O)[C@H](C)[C@@H](O[C@H]2C[C@@](C)(OC)[C@@H](OC(=O)CCN(C)CCNc3cc4c(=O)c(C(=O)NCCO)cn(C5CC5)c4cc3Cl)[C@H](C)O2)[C@H](C)[C@@H](O[C@@H]2O[C@H](C)C[C@H](N(C)C)[C@H]2O)[C@](C)(O)C[C@@H](C)CN(C)[C@H](C)[C@@H](O)[C@]1(C)O | 4 (≈ 3.38 µM) | 32 (≈ 27.1 µM) | 2 (≈ 1.69 µM) | 2 (≈ 1.69 µM) | ≤ 0.125 | > 64 | 2 (≈ 1.69 µM) | 4 (≈ 3.38 µM) | 0.5 (≈ 0.423 µM) | > 64 | ≤ 0.125 | 32 (≈ 27.1 µM) | > 64 | 1 (≈ 0.846 µM) |
| CC[C@H]1OC(=O)[C@H](C)[C@@H](O[C@H]2C[C@@](C)(OC)[C@@H](OC(=O)CCNCCNc3ccc4c(c3)c(=O)c(C(=O)NCCO)cn4C3CC3)[C@H](C)O2)[C@H](C)[C@@H](O[C@@H]2O[C@H](C)C[C@H](N(C)C)[C@H]2O)[C@](C)(O)C[C@@H](C)CN(C)[C@H](C)[C@@H](O)[C@]1(C)O | 8 (≈ 7.06 µM) | > 64 | 16 (≈ 14.1 µM) | 4 (≈ 3.53 µM) | 0.25 (≈ 0.221 µM) | > 64 | 4 (≈ 3.53 µM) | 32 (≈ 28.2 µM) | 4 (≈ 3.53 µM) | > 64 | ≤ 0.125 | > 64 | > 64 | 0.5 (≈ 0.441 µM) |
| CC[C@H]1OC(=O)[C@H](C)[C@@H](O[C@H]2C[C@@](C)(OC)[C@@H](OC(=O)CCN(C)CCNc3ccc4c(c3)c(=O)c(C(=O)NCCO)cn4C3CC3)[C@H](C)O2)[C@H](C)[C@@H](O[C@@H]2O[C@H](C)C[C@H](N(C)C)[C@H]2O)[C@](C)(O)C[C@@H](C)CN(C)[C@H](C)[C@@H](O)[C@]1(C)O | 4 (≈ 3.49 µM) | 64 (≈ 55.8 µM) | 4 (≈ 3.49 µM) | 4 (≈ 3.49 µM) | 0.25 (≈ 0.218 µM) | > 64 | 2 (≈ 1.74 µM) | 4 (≈ 3.49 µM) | 1 (≈ 0.871 µM) | > 64 | ≤ 0.125 | > 64 | > 64 | 1 (≈ 0.871 µM) |
| CC[C@H]1OC(=O)[C@H](C)[C@@H](O[C@H]2C[C@@](C)(OC)[C@@H](O)[C@H](C)O2)[C@H](C)[C@@H](O[C@@H]2O[C@H](C)C[C@H](N(C)C)[C@H]2O)[C@](C)(O)C[C@@H](C)CN(C)[C@H](C)[C@@H](O)[C@]1(C)O [AZITHROMYCIN] | 1 (≈ 1.34 µM) | > 64 | 8 (≈ 10.7 µM) | 16 (≈ 21.4 µM) | ≤ 0.125 | > 64 | 0.5 (≈ 0.668 µM) | > 64 | 8 (≈ 10.7 µM) | > 64 | ≤ 0.125 | > 64 | > 64 | ≤ 0.125 |
